Experimental findings from ChEMBL document CHEMBL1150649, “Neoclerodane and labdane diterpenoids from Plectranthus ornatus” (2002) are described below.

The test system of assay [1] is Staphylococcus aureus. The assay can be described thus: Antimicrobial activities against Staphylococcus aureus ATCC 25923 by […]. Format: functional, organism-based.
The subject of another assay is Nakaseomyces glabratus. The assay can be described thus: Antimicrobial activities against Candida glabrata by broth microdilution method. The assay is classed as functional. The method, boiled down:
(§1)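 Test compounds were dissolved in DMSO and serially diluted in Mueller-Hinton broth over 250 to 3.9 µg/mL. Broth microdilution followed NCCLS guidelines. MIC was the lowest concentration showing no microbial growth compared with a compound-free control.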
On the technique in general: In broth dilution the organism is exposed to a series of concentrations in liquid medium.

Assay [2] relates to Meyerozyma guilliermondii. In words: Antimicrobial activities against Candida guilliermondii by broth microdilution method. Format: functional. The method, boiled down: as §1
Assay [3] concerns Staphylococcus aureus. In words: Antimicrobial activities against Staphylococcus aureus ATCC 25923 by broth microdilution method. Format: functional. The method, boiled down: as §1
Another assay concerns Escherichia coli. The assay can be described thus: Antimicrobial activities against Escherichia coli ATCC 25922 by broth microdilution method. The assay is classed as functional. The essentials: as §1
The next assay relates to Candida tropicalis. The assay can be described thus: Antimicrobial activities against Candida tropicalis by broth microdilution method. Format: functional. The essentials: as §1
In the next assay the test system is Pichia kudriavzevii. The assay can be described thus: Antimicrobial activities against Candida krusei by broth microdilution method. Format: functional. The method, boiled down: as §1
The subject of the next assay is Pseudomonas aeruginosa. The assay can be described thus: Antimicrobial activities against Pseudomonas aeruginosa ATCC 27853 by broth microdilution method. Format: functional. The essentials:
as §1

The next assay has as its system Candida albicans. In words: Antimicrobial activities against Candida albicans CIP 3153A by broth microdilution method. The assay is classed as functional. The essentials:
as §1

Converted amounts (≈) assume the structure as drawn. The source made the active and inactive calls. Where only a bound is given, the exact number is not on record here.

Broadly, the MIC is the smallest concentration in the dilution series that meets the test's criterion for growth inhibition. Lower therefore signals a more susceptible organism.

For the compound `C=C[C@@]1(C)CC(=O)[C@@H]2[C@@]3(C)[C@@H](O)CCC(C)(C)[C@@H]3[C@H](OC(C)=O)C[C@@]2(C)O1` (relative stereo), the result with Staphylococcus aureus [1] was Active.
As for `C=C[C@@]1(C)CC(=O)[C@@H]2[C@@]3(C)[C@@H](OC(C)=O)CCC(C)(C)[C@@H]3[C@H](OC(C)=O)C[C@@]2(C)O1` (relative stereo) [PLECTRORNATIN C], the MIC in the assay on Nakaseomyces glabratus is 62.5 µg/mL (≈ 149 µM); in [2], 62.5 µg/mL (≈ 149 µM); in the assay on Staphylococcus aureus [3], no less than 125 µg/mL; with Escherichia coli it was no less than 125 µg/mL; against Candida tropicalis, 62.5 µg/mL (≈ 149 µM); against Pichia kudriavzevii, 62.5 µg/mL (≈ 149 µM). Moreover, the MIC in the assay with Pseudomonas aeruginosa is no less than 125 µg/mL; against Candida albicans it was 62.5 µg/mL (≈ 149 µM).
On to `COC(=O)/C=C(\C)C[C@@H](OC(C)=O)[C@@]1(C)[C@H](C)CC[C@@]2(C)C(C)=CC(=O)C[C@H]12` [PLECTRORNATIN A], for which the MIC against Nakaseomyces glabratus is 62.5 µg/mL (≈ 160 µM); in assay [2], 62.5 µg/mL (≈ 160 µM); against Staphylococcus aureus [3], no less than 125 µg/mL; against Escherichia coli it was no less than 125 µg/mL; with Candida tropicalis, 62.5 µg/mL (≈ 160 µM); in the assay on Pichia kudriavzevii, 62.5 µg/mL (≈ 160 µM). Also, the MIC is no less than 125 µg/mL with Pseudomonas aeruginosa and 62.5 µg/mL (≈ 160 µM) with Candida albicans.
